# About 1,400 (0.45%) of roughly 310,000 compounds were called active.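 The calls were made as follows: active = calcium response B-score plate-corrected fluorescence ratio at least 3 library SD, with starting fluorescence B-score inside 5 SD; inactive = the rest.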 The entries come from a sample that favours actives as a whole.
# Biological target: Mas-related G-protein coupled receptor member X1 (Homo sapiens) (UniProt Q96LB2)
# Experiment: agonists of human MrgX1 receptor, primary screen, HEK293 cells, Fluo-4 calcium flux (AID 588627);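 as to B-score: B-score of the peak-minus-trough calcium fluorescence change over baseline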
# Conditions: Fluo-4 calcium fluorescence, agonist mode, at 10 µM; active compounds read high
# How it was run: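 Test system: HEK293 cells stably expressing human MrgX1 receptor; Input: fifteen thousand cells per well; Dosing: compound delivered in addition one of three; Schedule: overnight seeding, then 1 h dark dye loading; Technique: Fluo-4 NW calcium fluorescence; Measure: B-scored fluorescence response ratio; Controls: positive and negative controls per plate.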
# Mas-related G-protein coupled receptor member X1 (Homo sapiens), sequence (Q96LB2 whole entry, looked up): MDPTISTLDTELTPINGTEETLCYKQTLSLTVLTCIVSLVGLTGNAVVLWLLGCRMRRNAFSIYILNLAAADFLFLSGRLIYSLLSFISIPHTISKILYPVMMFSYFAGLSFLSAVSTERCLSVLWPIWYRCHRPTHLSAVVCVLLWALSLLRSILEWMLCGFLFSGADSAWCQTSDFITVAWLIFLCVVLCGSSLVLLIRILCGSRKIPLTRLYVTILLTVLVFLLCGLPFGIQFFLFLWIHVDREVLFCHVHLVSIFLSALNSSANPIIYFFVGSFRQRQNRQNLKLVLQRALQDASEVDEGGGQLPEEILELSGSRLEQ
row,Structure (SMILES),B-score
1,COc1cc(NC(=O)c2ccc3c(c2)OCO3)ccc1NC(=O)c1cccs1,inactive
2,CN(C(=O)CN(CCO)CC(=O)N(C)C(C)(C)Cc1ccccc1)C(C)(C)Cc1ccccc1,44.7 (active)
3,CC(=O)OC(C)C[N+](C)(C)C (stereo unspecified),119 (active)
4,OC(C#CCN1CCOCC1)(c1ccccc1)C1CCCCC1 (stereo unspecified),inactive
5,O=C(NCCN1CCOCC1)c1cc(-c2cccs2)nc2ccccc12,inactive
6,Cc1ccc(CNC(=O)c2c(-c3ccccc3)noc2C)cc1,inactive
7,Cc1n[nH]c(=O)c2c1nnn2Cc1ccc(F)cc1,inactive
8,CCS(=O)(=O)n1nc(-c2ccc(OC)cc2)nc1SC,inactive
9,Cc1ccc(NC(=O)COC(=O)C2C3CC4OC(=O)C2C4C3)cc1Cl (stereo unspecified),inactive
10,COC(=O)N/N=C/c1cn(CCCOc2ccc(C)cc2)c2ccccc12,inactive
11,Cc1cc(C)cc(C(=O)NC(=S)Nc2ccc3[nH]c(=O)[nH]c3c2)c1,inactive
12,COc1ccc2c(c1)OC(O)(C(F)(F)C(F)F)CC2=O (stereo unspecified),79.7 (active)
13,COc1ccc(NC2CC(=O)N(C)C2=O)cc1 (stereo unspecified),inactive
14,COc1cccc(COC(=O)C2CCN(S(=O)(=O)c3ccc(Cl)cc3)CC2)c1OC,inactive
15,NS(=O)(=O)c1ccc(NC(=O)COC(=O)C2(c3ccc(F)cc3)CCCC2)cc1,inactive
16,O=C1CCCc2c1nc(-c1cccc(Cl)c1)n2O,inactive
17,COc1ccc(C(C[N+](=O)[O-])n2nc(C)cc2C)cc1 (stereo unspecified),46.1 (active)
18,COC(=O)c1cn(CC(=O)NCc2cccs2)c2ccccc12,inactive
19,S=C1Nc2cc(Cl)ccc2Sc2ccccc21,inactive
20,COc1cc(/C=C2/SC(=S)N(Cc3ccccc3)C2=O)cc(OC)c1O,inactive
21,C=CCN(C(=O)Nc1ccc2oc(C)nc2c1)c1ccccc1,inactive
22,COc1cc(CO)ccc1OCC(=O)Nc1cccc2ccccc12,inactive
23,Cc1cc(C(=O)CCl)c(C)n1CC1COc2ccccc2O1 (stereo unspecified),inactive
24,CCOC(=O)c1cc2cc(C)ccc2[nH]1,inactive
25,CS(=O)(=O)N(CC(=O)N1CCCCCC1)c1cccc(Cl)c1Cl,inactive
26,FC(F)(F)C1CCCN(c2nsc3ccccc23)C1 (stereo unspecified),30.1 (active)

row,Structure (SMILES),B-score
1,Cc1ccc(CNC(=O)CCC(=O)N2CC(C)Sc3ccccc32)cc1 (stereo unspecified),inactive
2,CC(=O)Nc1nc2c(s1)C(=O)NCC(C)(C)C2,inactive
3,C#CCOCCOCCOCCNc1nc(N2CCN(C(=O)CCCCCCCCCCNC(=O)[C@H](CCCCN)n3cc(C)nn3)CC2)nc(N2CCN(C(=O)CCCCCCCCCCNC(=O)[C@H](CO)n3cc(CCCSC)nn3)CC2)n1,29.2 (active)
4,CCN(CC)C(=O)CSC(Nc1cccc(F)c1)=C(C#N)C#N,39.4 (active)
5,CC(=O)N/C(=C/c1ccc(Cl)cc1)C(=O)NCCc1c[nH]c2ccccc12,inactive
6,NC1=NC(=O)C2(COC(c3ccccc3Cl)OC2)S1 (stereo unspecified),inactive
7,COc1ccc2c(c1)SC(C)CC2=O (stereo unspecified),inactive
8,COC(=O)C1=C(C(=O)OC)C(c2cc([N+](=O)[O-])ccc2O)c2sc(=O)[nH]c2S1 (stereo unspecified),inactive
9,COc1ccc(-c2nc(CN3CCN(c4ncccn4)CC3)c(C)o2)cc1C,inactive
10,OCCN(Cc1ccccc1)Cc1ccc(Cl)cc1,inactive
11,COc1ccc(OC)c(C(=O)c2coc3ccc(OC)cc23)c1,inactive
12,COC(=O)Cn1cc(/C=C/[N+](=O)[O-])c2ccccc21,31.6 (active)
13,CCN(Cc1nc2ccccc2c(=O)[nH]1)Cc1cc(=O)oc2cc(C)c(C)cc12,34.9 (active)
14,COc1ccc(Nc2ncc(C(=O)N3CCN(c4ccccc4OC)CC3)c3ccccc23)cc1,inactive
15,O=C(CN1C(=O)C2C3C=CC(C3)C2C1=O)NCC1COc2ccccc2O1 (stereo unspecified),inactive
16,CCN(CC)C(=O)C(=O)Nc1cccc(Br)c1,inactive
17,COc1ccc(Nc2nc(-c3cccnc3)nc3ccccc23)cn1,38.4 (active)
18,CCCc1[nH]nc2c1C(c1ccc(OC(=O)c3ccco3)cc1)C(C#N)=C(N)O2 (stereo unspecified),inactive
19,CN1CCN(/N=C/c2ccc(C#N)cc2)CC1,inactive
20,COc1ccc(CNc2ccc3c(c2)CCC3)cc1OC,inactive
21,Cc1onc(-c2c(Cl)cccc2Cl)c1C(=O)NNC(=O)c1c(-c2c(Cl)cccc2Cl)noc1C,inactive
22,Cn1c2ccccc2c2cc(/C=C(\NC(=O)c3ccccc3)C(=O)NCC(=O)O)ccc21,52.2 (active)
23,CCOc1ccc(S(=O)(=O)N2CCC(C(=O)OCc3ccc(OC)cc3)CC2)cc1,inactive
24,Cc1ccc(-n2cc(CN(C)Cc3nccn3C)c(-c3cccc(C)c3)n2)cc1,inactive
25,Cc1ccc2nc(/C(C#N)=C\c3ccc(OC(=O)c4cccs4)cc3)[nH]c2c1,inactive
26,CCN(CC(=O)NC(=O)NCc1ccccc1)Cc1nc2ccccc2c(=O)[nH]1,inactive

row,Structure (SMILES),B-score
1,O=[N+]([O-])c1ccc(F)cc1Oc1nc(-c2cccnc2)nc2ccccc12,inactive
2,COc1cccc(CN(C)CC(O)COC(c2ccccc2)c2ccccc2C)c1 (stereo unspecified),inactive
3,CCCCc1nc(SCC(=O)Nc2nnc(C(C)C)s2)n[nH]1,inactive
4,NC(=O)C1CCN(C(=O)CC2C(=O)NCCN2Cc2cccc(Oc3ccccc3)c2)CC1 (stereo unspecified),inactive
5,CN(CCc1ccccn1)C(=O)c1ccc(OC2CCN(CCc3ccccc3)CC2)cc1,inactive
6,Cc1cccc(N(C)C(=O)CN2C(=O)COc3ccc(S(=O)(=O)N4CCCCCC4)cc32)c1,46.3 (active)
7,NC(N)=N/N=C/c1ccc(Cl)c([N+](=O)[O-])c1,28.4 (active)
8,Cc1ccc(-c2nn(-c3ccccc3)cc2/C=C2\SC(=S)N(CCCCCC(=O)O)C2=O)o1,inactive
9,CC(C)(C)NC(=O)CN(C(=O)c1csnn1)c1ccccc1-c1ccccc1,inactive
10,NC(=O)N1CCCC1C(=O)Nc1ccc(Cl)c(Cl)c1 (stereo unspecified),inactive
11,CC(C)COC(=O)c1ccc(NC(=O)C2C3C=CC(C3)C2C(=O)O)cc1 (stereo unspecified),inactive
12,O=C1NC(=O)C2C1C(c1ccc([N+](=O)[O-])cc1)=NN2Cc1ccccc1 (stereo unspecified),42.5 (active)
13,CCCCN(C)CCCNC(=O)c1cc(-c2cccs2)nc2ccccc12,inactive
14,Cc1cccc(-c2nc3ccccc3c(=O)n2NC(=O)Cc2ccc(Cl)cc2)c1,inactive
15,Cc1ccc(S(=O)(=O)N(CC(=O)NN=C2CCN(C)CC2)c2ccc(F)cc2)cc1,inactive
16,O=C(/C=C/c1ccc(Cl)c([N+](=O)[O-])c1)c1cccnc1,inactive
17,CCN(C(=O)CN1C(=O)/C(=C/c2ccc(F)cc2)SC1=S)C1CCS(=O)(=O)C1 (stereo unspecified),inactive
18,C[n+]1ccc(/C=C/c2c[nH]c3ccccc23)cc1,inactive
19,CS(=O)(=O)N(CC(=O)N1CCc2ccccc2C1)c1ccc(Br)cc1,inactive
20,CCCCC(=O)NNC(=S)NC(=O)C(c1ccccc1)c1ccccc1,145 (active)
21,CC(=O)N1c2ccccc2N(Cc2ccc([N+](=O)[O-])cc2)C(=O)C1(C)C,inactive
22,COCCNC(=O)C(c1ccc(O)cc1)N(C(=O)CCC(=O)Nc1nccs1)c1ccc(C)cc1 (stereo unspecified),inactive
23,COc1ccc(C2c3ccc(O)cc3Oc3ncn(CCCO)c(=N)c32)cc1OC (stereo unspecified),inactive
24,Cc1c(C)c2c(OCC(=O)NCCCO)cc3c(c2oc1=O)CCC(C)(C)O3,inactive
25,CCOC(=O)CNC(=O)/C(=C\c1ccc(F)cc1)NC(=O)c1ccccc1,inactive
26,CCCc1[nH]nc2c1C(c1ccc(Br)s1)C(C#N)=C(N)O2 (stereo unspecified),26.9 (active)

row,Structure (SMILES),B-score
1,COc1ccc(CCNC(=O)C(=O)NCC2OCCN2S(=O)(=O)c2ccc(F)cc2)cc1OC (stereo unspecified),inactive
2,COC(=O)c1ccc(C2C3=C(Nc4nnnn42)c2ccccc2OC3)cc1 (stereo unspecified),27.7 (active)
3,Cc1c(C(=O)Nc2ccccc2)sc2nc3n(c(=O)c12)CCCCC3,inactive
4,C=CCC1=C/C(=C\c2c(N)n3nc(CC(=O)N4CCOCC4)sc3nc2=O)C=C(OC)C1=O,inactive
5,COc1cc(/C=C(\C#N)c2nc3c(s2)CC(C)CC3)ccc1O (stereo unspecified),inactive
6,CN(C)c1ccc(/C=C2\NC(=S)N(Cc3ccccc3)C2=O)cc1,49.1 (active)
7,CCCCN(C(=O)CCNC(=O)NC12CC3CC(CC(C3)C1)C2)c1c(N)n(CCCC)c(=O)[nH]c1=O,inactive
8,CC1CCCN(S(=O)(=O)c2ccc(C(=O)Nc3nnc(-c4ccncc4)o3)cc2)C1 (stereo unspecified),inactive
9,CC(=O)NCC(O)c1ccc([N+](=O)[O-])cc1 (stereo unspecified),inactive
10,COc1ccc(C(=O)NNC(=S)NC(=O)c2ccccc2)cc1,113 (active)
11,Cc1cc(C)cc(NC(=O)c2cccc(NC(=O)C3C4CC5OC(=O)C3C5C4)c2)c1 (stereo unspecified),inactive
12,Cc1cc2nc(C(F)(F)F)cc(-c3cccs3)n2n1,inactive
13,CC(C)Oc1ccc(CCC(=O)NNC(=S)NCc2ccccc2)cc1,inactive
14,O=C(CSc1nnc(-c2c[nH]c3ccccc23)n1-c1ccc(F)cc1)NCc1ccco1,inactive
15,Cc1cc(C(=O)NNC(=S)Nc2ccccc2C)cs1,inactive
16,COc1ccc(N(CC(=O)N2CCCCCC2)S(=O)(=O)c2ccccc2)cc1,inactive
17,Cc1ccc(-c2ccc(/C=N/NC(=O)CN3CCOCC3)o2)cc1[N+](=O)[O-],inactive
18,CCOCCCNC(=S)Nc1ccc2nc(N3CCN(CC)CC3)cc(C)c2c1,inactive
19,Cc1ccnc(N2CCCC(C(=O)NC3CC3)C2)n1 (stereo unspecified),inactive
20,O=C(Nc1cccc(Cl)c1)Nc1ccccc1NS(=O)(=O)c1cccs1,inactive
21,COc1ccc(Cl)cc1C(=O)NNC(=S)NC1CCCC1,inactive
22,O=C1C(=O)N(CC2COc3ccccc3O2)c2ccccc21 (stereo unspecified),56 (active)
23,CCOC(=O)c1nnn(CC(=O)Nc2cccc(F)c2)c1C(=O)OCC,inactive

# Source: PubChem BioAssay AID588627 (Johns Hopkins Ion Channel Center, 2011)
